Assay results taken from ChEMBL document CHEMBL1134691, “3-Phenyl-5-acyloxymethyl-2H,5H-furan-2-ones: synthesis and biological activity of a novel group of potential antifungal drugs” (2001).
Converted amounts (≈) assume the structure as drawn.

Legend:
Lichtheimia corymbifera [1] = test: In vitro inhibition of Absidia corymbifera 272 growth for 24 hours.; type: functional; conditions: Lichtheimia corymbifera, 24 h; read-out: MIC
Summary of the method: (§1)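 Filamentous isolates tested by microdilution per NCCLS M27-A in RPMI 1640 plus L-glutamine, buffered with 0.165 M MOPS to pH 7.0. Final inoculum 5 × 10^3 cfu/mL. Compounds in DMSO (final ≤2%), 2-fold series over 1000–0.24 µmol/L. Plates held at 35 °C and read visually after 24 and 48 h. MIC taken as 80% inhibition of control growth; determined twice in duplicate.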

Lichtheimia corymbifera [2] = test: In vitro inhibition of Absidia corymbifera 272 growth for 48 hours.; type: functional; conditions: Lichtheimia corymbifera, 48 h; read-out: MIC; summary of the method: as §1
Pichia kudriavzevii [3] = test: Inhibition of Candida krusei ATCC 6258 growth for 24 hours in vitro.; type: functional; conditions: Pichia kudriavzevii, ATCC 6258, 24 h; read-out: MIC
Summary of the method: (§2)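 NCCLS M27-A broth microdilution in RPMI 1640 with L-glutamine and 0.165 M MOPS, pH 7.0. Isolates kept on Sabouraud dextrose agar. Inoculum 5 × 10^3 cfu/mL final. Compounds were diluted in DMSO (≤2% final) and tested in 2-fold dilutions of 1000–0.24 µmol/L. Incubation at 35 °C, OD540 read at 24 and 48 h. MIC = 80% growth inhibition versus control; assays run twice in duplicate.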

Pichia kudriavzevii [4] = test: Inhibition of Candida krusei ATCC 6258 growth for 48 hours in vitro.; type: functional; conditions: Pichia kudriavzevii, ATCC 6258, 48 h; read-out: MIC; summary of the method: as §2
Pichia kudriavzevii [5] = test: Inhibition of Candida krusei E28 growth for 24 hours in vitro.; type: functional; conditions: Pichia kudriavzevii, 24 h; read-out: MIC; summary of the method: as §2
Pichia kudriavzevii [6] = test: Inhibition of Candida krusei E28 growth for 48 hours in vitro.; type: functional; conditions: Pichia kudriavzevii, 48 h; read-out: MIC; summary of the method: as §2
Aspergillus fumigatus [7] = test: Inhibition of Aspergillus fumigatus 231 growth for 48 hours in vitro.; type: functional; conditions: Aspergillus fumigatus, 48 h; read-out: MIC; summary of the method: as §1
Clavispora lusitaniae [8] = test: Inhibition of Candida lusitaniae 2446/I growth for 24 hours in vitro.; type: functional; conditions: Clavispora lusitaniae, 24 h; read-out: MIC; summary of the method: as §2
Clavispora lusitaniae [9] = test: Inhibition of Candida lusitaniae 2446/I growth for 48 hours in vitro.; type: functional; conditions: Clavispora lusitaniae, 48 h; read-out: MIC; summary of the method: as §2
Candida parapsilosis [10] = test: Inhibition of Candida parapsilosis ATCC 22019 growth for 24 hours in vitro.; type: functional; conditions: Lodderomyces parapsilosis, ATCC 22019, 24 h; read-out: MIC; summary of the method: as §2
Candida parapsilosis [11] = test: Inhibition of Candida parapsilosis ATCC 22019 growth for 48 hours in vitro.; type: functional; conditions: Lodderomyces parapsilosis, ATCC 22019, 48 h; read-out: MIC; summary of the method: as §2
Candida albicans [12] = test: Inhibition of Candida albicans ATCC 44859 growth for 24 hours in vitro.; type: functional; conditions: Candida albicans, ATCC 44859, 24 h; read-out: MIC; summary of the method: as §2
Candida albicans [13] = test: Inhibition of Candida albicans ATCC 44859 growth for 48 hours in vitro.; type: functional; conditions: Candida albicans, ATCC 44859, 48 h; read-out: MIC; summary of the method: as §2
Candida albicans [14] = test: Inhibition of Candida albicans ATCC 90028 for 24 hours in vitro.; type: functional; conditions: Candida albicans, ATCC 90028, 24 h; read-out: MIC; summary of the method: as §2
Candida albicans [15] = test: Inhibition of Candida albicans ATCC 90028 for 48 hours in vitro.; type: functional; conditions: Candida albicans, ATCC 90028, 48 h; read-out: MIC; summary of the method: as §2
Nakaseomyces glabratus [16] = test: Inhibition of Candida glabrata 20/I growth for 24 hours in vitro.; type: functional; conditions: Nakaseomyces glabratus, 24 h; read-out: MIC; summary of the method: as §2
Nakaseomyces glabratus [17] = test: Inhibition of Candida glabrata 20/I growth for 48 hours in vitro.; type: functional; conditions: Nakaseomyces glabratus, 48 h; read-out: MIC; summary of the method: as §2
Candida tropicalis [18] = test: Inhibition of Candida tropicalis 156 growth for 24 hours in vitro.; type: functional; conditions: Candida tropicalis, 24 h; read-out: MIC; summary of the method: as §2
Trichosporon beigelii [19] = test: Inhibition of Trichosporon beigelli 1188 for 24 hours in vitro.; type: functional; conditions: Trichosporon beigelii, 24 h; read-out: MIC
Summary of the method: (§3)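 Microdilution following NCCLS M27-A. Medium: RPMI 1640 with L-glutamine, 0.165 M MOPS, pH 7.0. Final inoculum 5 × 10^3 cfu/mL. Compounds dissolved in DMSO, final ≤2%, serially halved from 1000 to 0.24 µmol/L. Incubated at 35 °C and read at 24 and 48 h. MIC defined as 80% inhibition of control growth; run twice in duplicate.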

Trichosporon beigelii [20] = test: Inhibition of Trichosporon beigelli 1188 for 48 hours in vitro.; type: functional; conditions: Trichosporon beigelii, 48 h; read-out: MIC; summary of the method: as §3
[21] = Inhibition of Trichophyton mentagrophytes 445 growth for 72 hours in vitro.; type: functional, Arthroderma benhamiae; conditions: Trichophyton benhamiae, 72 h; read-out: MIC
Summary of the method: (§4)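 Dermatophyte grown in MOPS-buffered (0.165 M, pH 7.0) RPMI 1640 containing L-glutamine, in an M27-A microdilution format. Inoculum 5 × 10^3 cfu/mL final. Compounds from DMSO stocks (≤2% final), 2-fold dilutions 1000–0.24 µmol/L. Incubated at 35 °C, growth judged visually at 72 and 120 h. MIC endpoint is 80% inhibition relative to control; measured twice in duplicate.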

[22] = Inhibition of Trichophyton mentagrophytes 445 growth for 120 hours in vitro.; type: functional, Arthroderma benhamiae; conditions: Trichophyton benhamiae, 120 h; read-out: MIC; summary of the method: as §4
Aspergillus fumigatus [23] = test: Inhibition of Aspergillus fumigatus 231 growth for 24 hours in vitro.; type: functional; conditions: Aspergillus fumigatus, 24 h; read-out: MIC; summary of the method: as §1
Candida tropicalis [24] = test: Inhibition of Candida tropicalis 156 growth for 48 hours in vitro.; type: functional; conditions: Candida tropicalis, 48 h; read-out: MIC; summary of the method: as §2

Row | MIC (Lichtheimia corymbifera [1]) | MIC (Lichtheimia corymbifera [2]) | MIC (Pichia kudriavzevii [3]) | MIC (Pichia kudriavzevii [4]) | MIC (Pichia kudriavzevii [5]) | MIC (Pichia kudriavzevii [6]) | MIC (Aspergillus fumigatus [7]) | MIC (Clavispora lusitaniae [8]) | MIC (Clavispora lusitaniae [9]) | MIC (Candida parapsilosis [10]) | MIC (Candida parapsilosis [11]) | MIC (Candida albicans [12]) | MIC (Candida albicans [13]) | MIC (Candida albicans [14]) | MIC (Candida albicans [15]) | MIC (Nakaseomyces glabratus [16]) | MIC (Nakaseomyces glabratus [17]) | MIC (Candida tropicalis [18]) | MIC (Trichosporon beigelii [19]) | MIC (Trichosporon beigelii [20]) | Compound | further results
1 | 7.81 µM (≈ 2.76 µg/mL) | 15.6 µM (≈ 5.52 µg/mL) | 3.91 µM (≈ 1.38 µg/mL) | 7.81 µM (≈ 2.76 µg/mL) | 7.81 µM (≈ 2.76 µg/mL) | 7.81 µM (≈ 2.76 µg/mL) | 3.91 µM (≈ 1.38 µg/mL) | 3.91 µM (≈ 1.38 µg/mL) | 7.81 µM (≈ 2.76 µg/mL) | 3.91 µM (≈ 1.38 µg/mL) | 15.6 µM (≈ 5.52 µg/mL) | 0.49 µM (≈ 0.173 µg/mL) | 1.95 µM (≈ 0.689 µg/mL) | 1.95 µM (≈ 0.689 µg/mL) | 7.81 µM (≈ 2.76 µg/mL) | 1.95 µM (≈ 0.689 µg/mL) | 1.95 µM (≈ 0.689 µg/mL) | 7.81 µM (≈ 2.76 µg/mL) | 7.81 µM (≈ 2.76 µg/mL) | 7.81 µM (≈ 2.76 µg/mL) | CC(C)(C)C(=O)OCC1C=C(c2ccc(Br)cc2)C(=O)O1 (stereo not drawn) | MIC [21]: 1.95 µM (≈ 0.689 µg/mL); MIC [22]: 3.91 µM (≈ 1.38 µg/mL); MIC (Aspergillus fumigatus [23]): 0.98 µM (≈ 0.346 µg/mL); MIC (Candida tropicalis [24]): 7.81 µM (≈ 2.76 µg/mL)
2 | 3.91 µM (≈ 1.42 µg/mL) | 15.6 µM (≈ 5.68 µg/mL) | 7.81 µM (≈ 2.84 µg/mL) | 15.6 µM (≈ 5.68 µg/mL) | 15.6 µM (≈ 5.68 µg/mL) | 15.6 µM (≈ 5.68 µg/mL) | 3.91 µM (≈ 1.42 µg/mL) | 7.81 µM (≈ 2.84 µg/mL) | 15.6 µM (≈ 5.68 µg/mL) | 7.81 µM (≈ 2.84 µg/mL) | 31.2 µM (≈ 11.3 µg/mL) | 1.95 µM (≈ 0.708 µg/mL) | 3.91 µM (≈ 1.42 µg/mL) | 7.81 µM (≈ 2.84 µg/mL) | 7.81 µM (≈ 2.84 µg/mL) | 1.95 µM (≈ 0.708 µg/mL) | 1.95 µM (≈ 0.708 µg/mL) | 15.6 µM (≈ 5.68 µg/mL) | 7.81 µM (≈ 2.84 µg/mL) | 15.6 µM (≈ 5.68 µg/mL) | O=C1OC(COC(=O)c2ccc(Cl)cc2)C=C1c1cccc(Cl)c1 (stereo not drawn) | MIC [21]: 1.95 µM (≈ 0.708 µg/mL); MIC [22]: 3.91 µM (≈ 1.42 µg/mL); MIC (Aspergillus fumigatus [23]): 1.95 µM (≈ 0.708 µg/mL); MIC (Candida tropicalis [24]): 31.2 µM (≈ 11.3 µg/mL)
